One may read the IC50 as the midpoint of a concentration-inhibition curve.

In this experiment the target is Integrin alpha-V/beta-3 (Homo sapiens, UniProt P05106+P06756). The experiment can be described thus: Inhibition of Vitronectin receptor, integrin alphaV-beta3 expressed in HEK 293 cells. The format is cell-based, HEK293. In outline: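 Human recombinant αvβ3 was purified from HEK 293 cells overexpressing it, following a placental αvβ3 purification method, and captured on lyophilized wheat germ agglutinin SPA beads. Values are reported as IC50.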
Chain of Integrin alpha-V/beta-3 (P05106 27-788 limits assumed): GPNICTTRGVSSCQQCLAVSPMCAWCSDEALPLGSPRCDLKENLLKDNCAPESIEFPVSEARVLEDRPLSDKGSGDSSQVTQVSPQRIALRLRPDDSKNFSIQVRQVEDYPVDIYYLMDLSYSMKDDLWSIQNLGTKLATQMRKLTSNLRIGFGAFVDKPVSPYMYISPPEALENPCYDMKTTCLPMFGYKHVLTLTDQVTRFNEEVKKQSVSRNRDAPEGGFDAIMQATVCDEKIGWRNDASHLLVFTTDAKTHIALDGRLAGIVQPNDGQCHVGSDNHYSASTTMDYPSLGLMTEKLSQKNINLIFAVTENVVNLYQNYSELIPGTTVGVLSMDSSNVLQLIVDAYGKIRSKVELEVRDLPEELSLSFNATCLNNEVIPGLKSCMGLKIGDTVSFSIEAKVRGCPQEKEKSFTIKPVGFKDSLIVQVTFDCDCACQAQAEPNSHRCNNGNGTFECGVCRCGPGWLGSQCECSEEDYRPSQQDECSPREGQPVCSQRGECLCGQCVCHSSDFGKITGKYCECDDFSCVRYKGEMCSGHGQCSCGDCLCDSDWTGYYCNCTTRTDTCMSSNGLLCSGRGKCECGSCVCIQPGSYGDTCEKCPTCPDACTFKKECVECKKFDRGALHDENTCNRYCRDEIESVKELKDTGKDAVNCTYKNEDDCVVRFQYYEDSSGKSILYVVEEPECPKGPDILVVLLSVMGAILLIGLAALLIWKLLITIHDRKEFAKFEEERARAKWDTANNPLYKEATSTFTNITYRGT
Chain of Integrin alpha-V/beta-3 (P06756 31-889 limits assumed): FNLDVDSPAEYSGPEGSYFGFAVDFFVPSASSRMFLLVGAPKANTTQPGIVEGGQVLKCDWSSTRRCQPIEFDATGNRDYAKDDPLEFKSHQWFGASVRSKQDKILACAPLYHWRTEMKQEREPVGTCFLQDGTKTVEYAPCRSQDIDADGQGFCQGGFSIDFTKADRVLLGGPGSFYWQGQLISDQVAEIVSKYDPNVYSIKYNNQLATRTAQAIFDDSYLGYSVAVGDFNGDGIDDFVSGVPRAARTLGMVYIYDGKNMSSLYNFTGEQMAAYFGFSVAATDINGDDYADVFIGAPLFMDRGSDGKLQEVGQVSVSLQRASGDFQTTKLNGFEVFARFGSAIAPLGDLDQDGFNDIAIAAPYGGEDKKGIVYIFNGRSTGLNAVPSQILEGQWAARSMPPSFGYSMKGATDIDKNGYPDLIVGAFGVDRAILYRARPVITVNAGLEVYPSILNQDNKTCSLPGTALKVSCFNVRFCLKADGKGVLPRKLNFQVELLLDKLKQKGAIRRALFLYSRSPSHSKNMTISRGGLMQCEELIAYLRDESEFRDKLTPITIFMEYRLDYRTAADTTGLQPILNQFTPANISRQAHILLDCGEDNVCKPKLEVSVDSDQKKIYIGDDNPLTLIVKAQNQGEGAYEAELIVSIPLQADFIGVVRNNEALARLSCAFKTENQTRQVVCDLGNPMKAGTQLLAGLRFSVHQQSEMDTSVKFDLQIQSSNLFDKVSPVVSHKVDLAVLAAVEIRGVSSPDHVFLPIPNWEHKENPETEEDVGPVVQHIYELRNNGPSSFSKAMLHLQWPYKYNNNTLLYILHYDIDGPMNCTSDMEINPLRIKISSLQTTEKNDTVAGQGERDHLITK
Chain of Integrin alpha-V/beta-3 (P06756 891-1048 limits assumed): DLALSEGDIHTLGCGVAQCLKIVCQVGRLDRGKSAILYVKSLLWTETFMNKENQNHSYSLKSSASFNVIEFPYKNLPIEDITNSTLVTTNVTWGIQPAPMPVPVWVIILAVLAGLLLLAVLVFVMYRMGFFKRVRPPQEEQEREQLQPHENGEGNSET
In the case of `O=C(O)C[C@H](NC(=O)CNC(=O)CCCc1ccc2c(n1)NCCC2)c1cccnc1`, the IC50 is 8.8 nM. In other words, the single-digit nanomolar range.
`O=C(O)C[C@H](NC(=O)CN1CCC(CCc2ccc3c(n2)NCCC3)C1=O)c1cccnc1` (stereo not given in full) yielded a half-inhibitory concentration (IC50) of 0.35 nM.
The compound `O=C(NC[C@H](NS(=O)(=O)c1ccccc1)C(=O)O)c1ccc(OCCC2CCNCC2)cc1` gave an IC50 of over 1000 nM.
In the case of `O=C(O)C[C@H](NC(=O)CN1CCC(CCc2ccc3c(n2)NCCC3)C1=O)c1cnc2ccccc2c1` (stereo not given in full) it was 0.04 nM; in that of `CNc1cccc(CCOc2ccc3c(c2)CN(CC(F)(F)F)C(=O)[C@H](CC(=O)O)C3)n1`, 0.15 nM.
